# Measured values reported in ChEMBL document CHEMBL1149311, “Synthesis and antitumor activity of methyltriazene prodrugs simultaneously releasing DNA-methylating agents and the antiresistance drug O(6)-benzylguanine” (J Med Chem, 2004).
# Tests used:
# [1] = system: Non-small cell lung cancer cell line; assay: Antitumor activity against human NCI non-small cell lung cancer cell line panel; type: functional, cell-based
# Method in brief: (§1)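 Tested in the NCI in vitro disease-oriented human tumor cell screen. The endpoints are IC50 (molar concentration giving 50% growth inhibition), TGI (total growth inhibition) and LC50 (50% net cell death). The maximal concentration tested was 100 μM. Subpanel values are means of several individual cell lines.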
# MDA-MB-435 = assay: Antitumor activity against human MDA-MB-435 cells; type: functional; conditions: for CC50: read-out: Log LC50 (the source's name) (converted); for TGI: read-out: Log TGI (converted); method in brief: as §1
# NCI-H460 [2] = assay: Antitumor activity against human NCI-H460 cells at 50 uM relative to control; type: functional
# Method in brief: (§2)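 Tested in the NCI three-cell-line one-dose primary anticancer prescreen. The read-out is growth as % of untreated control cells (100%) at 50 μM.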
# HOP-62 = assay: Antitumor activity against human HOP62 cells; type: functional; conditions: for TGI: read-out: Log TGI (converted); method in brief: as §1
# SR = assay: Antitumor activity against human SR cells; type: functional
# Method in brief: (§3)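 NCI in vitro disease-oriented tumour cell line screen. Read-outs are IC50 (molar concentration giving 50% growth inhibition), TGI (molar concentration giving total inhibition of net growth) and LC50 (molar concentration giving 50% net cell death). The maximal concentration tested was 100 μM.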
# MCF7 [3] = assay: Antitumor activity against human MCF7 cells; type: functional; conditions: for CC50: read-out: Log LC50 (the source's name) (converted); for TGI: read-out: Log TGI (converted); method in brief: as §1
# [4] = Half life of hydrolysis in deuterated phosphate buffer at pD 7.8; conditions: deuterated phosphate buffer, pH 7.8
# NCI [5] = assay: Antitumor activity against human NCI colon cancer cell line panel; type: functional, cell-based; method in brief: as §1
# T47D = assay: Antitumor activity against human T47D cells; type: functional; conditions: for CC50: read-out: Log LC50 (the source's name) (converted); for TGI: read-out: Log TGI (converted); method in brief: as §3
# HCT-15 = assay: Antitumor activity against human HCT15 cells; type: functional; conditions: for CC50: read-out: Log LC50 (the source's name) (converted); for TGI: read-out: Log TGI (converted); method in brief: as §1
# carcinoma cell line = assay: Antitumor activity against human NCI ovarian carcinoma cell line panel; type: functional, cell-based; method in brief: as §1
# SF-295 = assay: Antitumor activity against human SF295 cells; type: functional; conditions: for CC50: read-out: Log LC50 (the source's name) (converted); for TGI: read-out: Log TGI (converted); method in brief: as §1
# M14 = assay: Antitumor activity against human M14 cells; type: functional; conditions: for CC50: read-out: Log LC50 (the source's name) (converted); for TGI: read-out: Log TGI (converted); method in brief: as §1
# CAKI-1 = assay: Antitumor activity against human CAKI1 cells; type: functional; conditions: for CC50: read-out: Log LC50 (the source's name) (converted); for TGI: read-out: Log TGI (converted); method in brief: as §1
# MCF7 [6] = assay: Antitumor activity against human MCF7 cells at 50 uM relative to control; type: functional; method in brief: as §2
# HOP-92 = assay: Antitumor activity against human HOP92 cells; type: functional; conditions: for CC50: read-out: Log LC50 (the source's name) (converted); for TGI: read-out: Log TGI (converted); method in brief: as §1
# SF-268 [7] = assay: Antitumor activity against human SF268 cells at 50 uM relative to control; type: functional; method in brief: as §2
# MDA-MB-231 = assay: Antitumor activity against human MDA-MB-231 cells; type: functional; conditions: for CC50: read-out: Log LC50 (the source's name) (converted); for TGI: read-out: Log TGI (converted); method in brief: as §1
# NCI [8] = assay: Antitumor activity against human NCI renal cancer cell line panel; type: functional, cell-based; method in brief: as §1
# [9] = Antitumor activity against human NCI/ADR RES cells; type: functional
# Method in brief: (§4)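 Tested in the NCI in vitro disease-oriented tumor cell screen, up to a top concentration of 100 µM. Read-outs: IC50 is the molar concentration giving 50% growth inhibition, TGI the concentration giving total growth inhibition, and LC50 the concentration giving 50% net cell death.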
# MCF7 [10] = assay: Antitumor activity against human MCF7 cells at 100 uM relative to control; type: functional
# Method in brief: (§5)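 NCI three-cell-line one-dose primary anticancer prescreen at 100 µM. Growth is expressed as % of untreated control cells, with the control taken as 100%.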
# A498 = assay: Antitumor activity against human A498 cells; type: functional; method in brief: as §4
# MOLT-4 = assay: Antitumor activity against human MOLT4 cells; type: functional; method in brief: as §4
# HT-29 = assay: Antitumor activity against human HT29 cells; type: functional; method in brief: as §4
# NCI-H226 = assay: Antitumor activity against human NCI-H226 cells; type: functional; method in brief: as §4
# NCI-H460 [11] = assay: Antitumor activity against human NCI-H460 cells at 100 uM relative to control; type: functional; method in brief: as §5
# SN12C = assay: Antitumor activity against human SN12C cells; type: functional; method in brief: as §4
# RXF 393 = assay: Antitumor activity against human RXF393 cells; type: functional; method in brief: as §4
# SF-268 [12] = assay: Antitumor activity against human SF268 cells at 100 uM relative to control; type: functional; method in brief: as §5
# ACHN = assay: Antitumor activity against human ACHN cells; type: functional; method in brief: as §4
# CCRF-CEM = assay: Antitumor activity against human CCRF-CEM cells; type: functional; method in brief: as §4
# NCI-H522 = assay: Antitumor activity against human NCI-H522 cells; type: functional; method in brief: as §4
# HCC 2998 = assay: Antitumor activity against human HCC2998 cells; type: functional; method in brief: as §4
# Malme-3M = assay: Antitumor activity against human MALME-3M cells; type: functional; method in brief: as §4
# [13] = read-out: LC50 (the source's name)
# [14] = read-out: Log LC50 (the source's name) (converted)
smiles,measurement,setting,value
CN(/N=N/c1nc(OCc2ccccc2)c2nc[nH]c2n1)C(=O)Oc1ccc([N+](=O)[O-])cc1,IC50,[1],11 µM
same,TGI,[1],29 µM
same,CC50,[1]; [13],47 µM
same,GI50,MDA-MB-435,12.3 µM
same,CC50,MDA-MB-435,> 50.1 µM
same,TGI,MDA-MB-435,39.8 µM
same,Activity,NCI-H460 [2],0%
same,GI50,HOP-62,28.8 µM
same,LC50,HOP-62,> 50.1 µM
same,TGI,HOP-62,> 50.1 µM
same,GI50,SR,26.3 µM
same,CC50,SR; [14],> 50.1 µM
same,TGI,SR; read-out: Log TGI (converted),> 50.1 µM
same,GI50,MCF7 [3],12.3 µM
same,CC50,MCF7 [3],> 50.1 µM
same,TGI,MCF7 [3],> 50.1 µM
same,half-life,[4],0.383 h
same,IC50,NCI [5],9 µM
same,TGI,NCI [5],21 µM
same,CC50,NCI [5]; [13],43 µM
same,GI50,T47D,14.1 µM
same,CC50,T47D,> 50.1 µM
same,TGI,T47D,32.4 µM
same,GI50,HCT-15,8.91 µM
same,CC50,HCT-15,44.7 µM
same,TGI,HCT-15,20 µM
same,IC50,carcinoma cell line,12 µM
same,TGI,carcinoma cell line,34 µM
same,CC50,carcinoma cell line; [13],50 µM
same,GI50,SF-295,11.2 µM
same,CC50,SF-295,> 50.1 µM
same,TGI,SF-295,33.9 µM
same,GI50,M14,8.91 µM
same,CC50,M14,38 µM
same,TGI,M14,18.2 µM
same,GI50,CAKI-1,11 µM
same,CC50,CAKI-1,> 50.1 µM
same,TGI,CAKI-1,35.5 µM
same,Activity,MCF7 [6],1%
same,GI50,HOP-92,7.24 µM
same,CC50,HOP-92,> 50.1 µM
same,TGI,HOP-92,26.3 µM
same,Activity,SF-268 [7],4%
same,GI50,MDA-MB-231,5.75 µM
same,CC50,MDA-MB-231,> 50.1 µM
same,TGI,MDA-MB-231,18.6 µM
same,IC50,NCI [8],9 µM
same,TGI,NCI [8],25 µM
same,CC50,NCI [8]; [13],44 µM
CN(/N=N/c1nc(OCc2ccccc2)c2nc[nH]c2n1)C(=O)N(C)/N=N/c1nc(OCc2ccccc2)c2nc[nH]c2n1,IC50,[1],42 µM
same,TGI,[1],> 100 µM
same,GI50,[9],46.8 µM
same,CC50,[9]; [14],> 100 µM
same,TGI,[9]; read-out: Log TGI (converted),> 100 µM
same,GI50,MDA-MB-435,49 µM
same,CC50,MDA-MB-435,> 100 µM
same,TGI,MDA-MB-435,> 100 µM
same,Activity,MCF7 [10],74%
same,GI50,A498,19.5 µM
same,CC50,A498; [14],> 100 µM
same,TGI,A498; read-out: Log TGI (converted),53.7 µM
same,GI50,HOP-62,95.5 µM
same,LC50,HOP-62,> 100 µM
same,TGI,HOP-62,> 100 µM
same,GI50,MCF7 [3],42.7 µM
same,CC50,MCF7 [3],> 100 µM
same,TGI,MCF7 [3],> 100 µM
same,GI50,MOLT-4,53.7 µM
same,CC50,MOLT-4; [14],> 100 µM
same,TGI,MOLT-4; read-out: Log TGI (converted),> 100 µM
same,GI50,HT-29,60.3 µM
same,CC50,HT-29; [14],> 100 µM
same,TGI,HT-29; read-out: Log TGI (converted),> 100 µM
same,half-life,[4],7.17 h
same,IC50,NCI [5],45 µM
same,TGI,NCI [5],> 100 µM
same,GI50,T47D,39.8 µM
same,CC50,T47D,> 100 µM
same,TGI,T47D,> 100 µM
same,GI50,NCI-H226,38.9 µM
same,CC50,NCI-H226; [14],> 100 µM
same,TGI,NCI-H226; read-out: Log TGI (converted),> 100 µM
same,GI50,HCT-15,35.5 µM
same,CC50,HCT-15,> 100 µM
same,TGI,HCT-15,> 100 µM
same,IC50,carcinoma cell line,50 µM
same,TGI,carcinoma cell line,> 100 µM
same,GI50,SF-295,32.4 µM
same,CC50,SF-295,> 100 µM
same,TGI,SF-295,> 100 µM
same,GI50,M14,70.8 µM
same,CC50,M14,> 100 µM
same,TGI,M14,> 100 µM
same,Activity,NCI-H460 [11],58%
same,GI50,SN12C,56.2 µM
same,CC50,SN12C; [14],> 100 µM
same,TGI,SN12C; read-out: Log TGI (converted),> 100 µM
same,GI50,RXF 393,79.4 µM
same,CC50,RXF 393; [14],> 100 µM
same,TGI,RXF 393; read-out: Log TGI (converted),> 100 µM
same,Activity,SF-268 [12],46%
same,GI50,CAKI-1,17 µM
same,CC50,CAKI-1,> 100 µM
same,TGI,CAKI-1,63.1 µM
same,GI50,HOP-92,30.2 µM
same,CC50,HOP-92,> 100 µM
same,TGI,HOP-92,> 100 µM
same,GI50,ACHN,31.6 µM
same,CC50,ACHN; [14],> 100 µM
same,TGI,ACHN; read-out: Log TGI (converted),> 100 µM
same,GI50,CCRF-CEM,50.1 µM
same,CC50,CCRF-CEM; [14],> 100 µM
same,TGI,CCRF-CEM; read-out: Log TGI (converted),> 100 µM
same,GI50,NCI-H522,39.8 µM
same,CC50,NCI-H522; [14],> 100 µM
same,TGI,NCI-H522; read-out: Log TGI (converted),> 100 µM
same,GI50,HCC 2998,19.5 µM
same,CC50,HCC 2998; [14],> 100 µM
same,TGI,HCC 2998; read-out: Log TGI (converted),81.3 µM
same,GI50,MDA-MB-231,40.7 µM
same,CC50,MDA-MB-231,> 100 µM
same,TGI,MDA-MB-231,> 100 µM
same,IC50,NCI [8],36 µM
same,TGI,NCI [8],87 µM
same,GI50,Malme-3M,40.7 µM
same,CC50,Malme-3M; [14],> 100 µM
same,TGI,Malme-3M; read-out: Log TGI (converted),> 100 µM
